According to ChEMBL document CHEMBL1129639, “Synthesis and cardiotonic activity of novel pyrimidine derivatives: crystallographic and quantum chemical studies” (J Med Chem, 1996):

Tests used:
Cavia porcellus [1] = species: Cavia porcellus; assay: Effect on the contractile force of spontaneously beating atria from Reserpine treated guinea pigs as percentage variation from the control at concentration of 10E-4 M; format: functional
Procedure, shortened: (§1)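 Atria from reserpine-treated guinea pigs (reserpine 2 mg/kg ip, 48 and 24 h before death; only tyramine-unresponsive preparations used). Bath solution at 29 °C, gassed 95% O2/5% CO2, pH 7.5, resting tension […]. After 90 min equilibration, compound added cumulatively, 5 min per concentration. Isometric developed-tension amplitude or beating rate given as % variation from untreated control. Mean ± SEM, 6-10 assays.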

Cavia porcellus [2] = species: Cavia porcellus; assay: Compound was evaluated for its effect on the frequency rate of spontaneously beating atria from Reserpine-treated guinea pigs as percentage variation from the control at concentration of 3 x 10E-6 M; format: functional; procedure, shortened: as §1
Cavia porcellus [3] = species: Cavia porcellus; assay: Effect on the frequency rate of spontaneously beating atria from Reserpine-treated guinea pigs as percentage variation from the control at concentration of 10E-6 M; format: functional; procedure, shortened: as §1
Cavia porcellus [4] = species: Cavia porcellus; assay: Effect on the contractile force of spontaneously beating atria from Reserpine-treated guinea pigs as percentage variation from the control at concentration of 10E-3 M; format: functional; procedure, shortened: as §1
Cavia porcellus [5] = species: Cavia porcellus; assay: Compound was evaluated for its effect on the frequency rate of spontaneously beating atria from Reserpine-treated guinea pigs as percentage variation from the control at different concentration of 3 x 10E-4 M; format: functional; procedure, shortened: as §1
Cavia porcellus [6] = species: Cavia porcellus; assay: Compound was evaluated for its effect on the frequency rate of spontaneously beating atria from Reserpine-treated guinea pigs as percentage variation from the control at different concentration of 10E-4 M; format: functional; procedure, shortened: as §1
Cavia porcellus [7] = species: Cavia porcellus; assay: Compound was evaluated for its effect on the frequency rate of spontaneously beating atria from Reserpine-treated guinea pigs as percentage variation from the control at different concentration of 10E-3 M; format: functional; procedure, shortened: as §1
Cavia porcellus [8] = species: Cavia porcellus; assay: Compound was evaluated for its effect on the frequency rate of spontaneously beating atria from Reserpine-treated guinea pigs as percentage variation from the control at different concentration of 10E-5 M; format: functional; procedure, shortened: as §1
Cavia porcellus [9] = species: Cavia porcellus; assay: Effect on the contractile force of spontaneously beating atria from Reserpine-treated guinea pigs as percentage variation from the control at concentration of 3 x 10E-4 M; format: functional; procedure, shortened: as §1
Cavia porcellus [10] = species: Cavia porcellus; assay: Effect on the contractile force of spontaneously beating atria from Reserpine-treated guinea pigs as percentage variation from the control at concentration of 3 x 10E-6 M; format: functional; procedure, shortened: as §1
Cavia porcellus [11] = species: Cavia porcellus; assay: Compound was evaluated for its effect on the frequency rate of spontaneously beating atria from Reserpine-treated guinea pigs as percentage variation from the control at different concentration of 3 x 10E-5 M; format: functional; procedure, shortened: as §1
Cavia porcellus [12] = species: Cavia porcellus; assay: Effect on the contractile force of spontaneously beating atria from Reserpine-treated guinea pigs as percentage variation from the control at concentration of 10E-5 M; format: functional; procedure, shortened: as §1
Cavia porcellus [13] = species: Cavia porcellus; assay: Effect on the contractile force of spontaneously beating atria from Reserpine-treated guinea pigs as percentage variation from the control at concentration of 10E-6 M; format: functional; procedure, shortened: as §1
Cavia porcellus [14] = species: Cavia porcellus; assay: Effect on the contractile force of spontaneously beating atria from Reserpine-treated guinea pigs as percentage variation from the control at concentration of 3 x 10E-5 M; format: functional; procedure, shortened: as §1
Cavia porcellus [15] = species: Cavia porcellus; assay: Effect on the frequency rate of spontaneously beating atria from Reserpine-treated guinea pigs as percentage variation from the control at concentration of 10E-5 M; format: functional; procedure, shortened: as §1
Cavia porcellus [16] = species: Cavia porcellus; assay: Effect on the frequency rate of spontaneously beating atria from Reserpine-treated guinea pigs as percentage variation from the control at concentration of 10E-4 M; format: functional; procedure, shortened: as §1
Cavia porcellus [17] = species: Cavia porcellus; assay: Effect on the frequency rate of spontaneously beating atria from Reserpine-treated guinea pigs as percentage variation from the control at concentration of 10E-3 M; format: functional; procedure, shortened: as §1
Cavia porcellus [18] = species: Cavia porcellus; assay: Compound was evaluated for its effect on the frequency rate of spontaneously beating atria from Reserpine-treated guinea pigs as percentage variation from the control at concentration of 3 x 10E-5 M; format: functional; procedure, shortened: as §1
Cavia porcellus [19] = species: Cavia porcellus; assay: Compound was evaluated for its effect on the frequency rate of spontaneously beating atria from Reserpine-treated guinea pigs as percentage variation from the control at concentration of 3 x 10E-4 M; format: functional; procedure, shortened: as §1
Cavia porcellus [20] = species: Cavia porcellus; assay: Inotropic effect in electrically driven left atrium from reserpine-treated guinea pigs at concentration of 3 x 10E-4 M; format: functional, Cardiac atrium
Procedure, shortened: (§2)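 Electrically driven left atrium from reserpine-treated guinea pigs (tyramine-unresponsive), 29 °C, pH 7.5, resting tension […], 90 min equilibration. Compound dissolved in DMSO and added cumulatively, 5 min per step. Where used, adenosine deaminase was preincubated 20 min, and basal force was taken after ADA addition. Developed tension given as % change over control. Mean ± SEM of six assays.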

Cavia porcellus [21] = species: Cavia porcellus; assay: Inotropic effect in electrically driven left atrium from reserpine-treated guinea pigs at concentration of 10E-3 M; format: functional, Cardiac atrium; procedure, shortened: as §2
Cavia porcellus [22] = species: Cavia porcellus; assay: Inotropic effect in electrically driven left atrium from reserpine-treated guinea pigs at concentration of 3 x 10E-5 M; format: functional, Cardiac atrium; procedure, shortened: as §2
Cavia porcellus [23] = species: Cavia porcellus; assay: Inotropic effect in electrically driven left atrium from reserpine-treated guinea pigs at concentration of 10E-4 M; format: functional, Cardiac atrium; procedure, shortened: as §2
Cavia porcellus [24] = species: Cavia porcellus; assay: Inotropic effect in electrically driven left atrium from reserpine-treated guinea pigs at concentration of 10E-6 M; format: functional, Cardiac atrium; procedure, shortened: as §2
Cavia porcellus [25] = species: Cavia porcellus; assay: Inotropic effect in electrically driven left atrium from reserpine-treated guinea pigs at concentration of 10E-5 M; format: functional, Cardiac atrium; procedure, shortened: as §2
Cavia porcellus [26] = species: Cavia porcellus; assay: Inotropic effect in electrically driven left atrium from reserpine-treated guinea pigs at concentration of 3 x 10E-6 M; format: functional, Cardiac atrium; procedure, shortened: as §2

Structure (SMILES) | Variation (Cavia porcellus [1]) [%] | Variation (Cavia porcellus [2]) [%] | Variation (Cavia porcellus [3]) [%] | Variation (Cavia porcellus [4]) [%] | Variation (Cavia porcellus [9]) [%] | Variation (Cavia porcellus [10]) [%] | Variation (Cavia porcellus [12]) [%] | Variation (Cavia porcellus [13]) [%] | Variation (Cavia porcellus [14]) [%] | Variation (Cavia porcellus [15]) [%] | Variation (Cavia porcellus [16]) [%] | Variation (Cavia porcellus [17]) [%] | Variation (Cavia porcellus [18]) [%] | Variation (Cavia porcellus [19]) [%] | other results
CN(C)c1ncc(C(=O)O)c(C(C)(C)C)n1 | 13.23 | 3.33 | 0 | 18.64 | 14.21 | 7.58 | 9.67 | 3.51 | 12.51 | – | – | – | – | – | Variation (Cavia porcellus [5]): 7.42%; Variation (Cavia porcellus [6]): 3.71%; Variation (Cavia porcellus [7]): 11.11%; Variation (Cavia porcellus [8]): 3.33%; Variation (Cavia porcellus [11]): 3.33%
COCc1nc(N(C)C)ncc1C(=O)O | 8.24 | 0 | 0 | 5.92 | 8.19 | 9.16 | 9.99 | 5.46 | 9.72 | 0 | -6.25 | -9.37 | -3.12 | -6.25 | –
CN(C)c1nccc(C(C)(C)C)n1 | -37.31 | 0 | 0 | -35.14 | -34.94 | 1.13 | -5.56 | 0 | -24.35 | -6.66 | -16.66 | -40 | -13.33 | -30.01 | –
CCc1nc(N(C)C)ncc1C(=O)O | 6.67 | 0 | 0 | 22.03 | 14.69 | 2.44 | 4.47 | 0 | 6.17 | 0 | 1.11 | -7.69 | 0 | -4.79 | –
Cc1nc(N(C)C)ncc1C(=O)O | 10.82 | 6.45 | 0 | 21.96 | 15.77 | 3.77 | 5.18 | 0 | 8.62 | 9.67 | 3.22 | -3.12 | 3.22 | 6.45 | –
CN(C)c1nccc(-c2ccccc2)n1 | -12.16 | 0 | 0 | -100 | -23.76 | 4.67 | 7.52 | 0 | 5.57 | 0 | 0 | -100 | 0 | -13.33 | –
Nc1cc(-c2ccncc2)c[nH]c1=O [INAMRINONE] | 10.22 | 0 | 0 | 23.12 | 19.03 | 0 | 0.52 | 0 | 4.5 | 0 | 6.25 | 9.87 | 1.5 | 7.2 | –
CCOC(=O)c1cnc(N(C)C)nc1C(F)(F)F | -30.35 | 0 | 0 | -60.44 | -47.85 | 11.26 | 10.67 | 7.15 | -3.61 | -3.23 | -6.66 | -19.35 | -3.61 | -6.66 | –
CN(C)c1ncc(C(=O)O)cn1 | 9.39 | 0 | 0 | 9.64 | 8.34 | 6.36 | 7.54 | 3.76 | 10.48 | 3.12 | 3.44 | 6.25 | 3.44 | 3.44 | –
Cc1ccnc(N(C)C)n1 | 19.04 | 0 | 0 | -36.67 | 22.47 | 2.27 | 8.9 | 0 | 16.76 | 0 | 0 | -17.34 | 0 | -6.25 | –
CN(C)c1nccc(Cc2ccccc2)n1 | -32.51 | 0 | 0 | -57.09 | -46.99 | 10.71 | 9.18 | 6.43 | 3.17 | 3.03 | -3.03 | -12.12 | 3.03 | -9.09 | –
Cc1[nH]c(=O)c(C#N)cc1-c1ccncc1 [MILRINONE] | 37.77 | 0 | 0 | 31.09 | 45.62 | 0 | 16.31 | 0 | 30.32 | 15.22 | 34.16 | 37.2 | 27.09 | 42.85 | Variation (Cavia porcellus [20]): 45.61%; Variation (Cavia porcellus [21]): 42.89%; Variation (Cavia porcellus [22]): 22.81%; Variation (Cavia porcellus [23]): 35.61%; Variation (Cavia porcellus [24]): 0%; Variation (Cavia porcellus [25]): 13.25%; Variation (Cavia porcellus [26]): 9.31%
